This is an account of results in PMC4642222 (Biochemistry, 2015).

Series [1] in a line: Peptide solubility in ITC buffer. It is filed as physicochemical. The conditions noted are these: 25 mM sodium phosphate (pH 6.4), 5 mM NaCl, 1 mM DTT.
Another series addresses Filamin A (Homo sapiens) (UniProt P21333). The conditions noted are these: cited from earlier work.
For a further series, the system named is MAS. Nature of the series: Filamin A phosphorylation in HEK-MAS cells. It is filed as cell-based, human. The method in brief: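 HEK293 cells with doxycycline-inducible (100 ng/mL) myc-tagged MAS were induced 24 h with or without MAS inverse agonist (10 μM), then serum-starved 2 h with inverse agonist or H-89 (10 μM each). They were then treated 1 h with MAS agonist (10 μM) plus H-89; uninduced cells served as controls. Lysates were Western-blotted for pS2152-FLNa, FLNa and GAPDH, and pFLNa/FLNa was given as fold over uninduced. Mean ± SEM, N = 3, unpaired t test.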

Another series concerns AT1R. Nature of the series: Filamin A phosphorylation in HEK-AT1R cells. The format is cell-based, rat. The conditions noted are these: serum starved 2 h, AngII 1 μM for 1 h, mean of N = 2. The method in brief:
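HEK293 cells stably expressing HA-tagged rat AT1R were grown to 80–90% confluency and serum-starved 2 h. They were pretreated 30 min with vehicle or candesartan (10 μM), then given vehicle or AngII (1 μM) for 1 h. About 25 μg of M-PER lysate (protease and phosphatase inhibitors) was run on 4–12% SDS-PAGE. Blots were probed for pS2152-FLNa, FLNa and GAPDH by near-IR fluorescence. pFLNa/FLNa was expressed as fold over untreated; mean ± SEM, N = 2, unpaired t test.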

A further series relates to FLNa. The conditions noted are these: cited from earlier work.
Series [2] has as its target Filamin A Ig21 (Homo sapiens) (UniProt P21333). The conditions noted are these: cited from earlier work.
For series [3], the target named is T1, FLNa Ig21 (Homo sapiens, UniProt P21333).
T1 sequence (P21333 2236-2329 limits assumed): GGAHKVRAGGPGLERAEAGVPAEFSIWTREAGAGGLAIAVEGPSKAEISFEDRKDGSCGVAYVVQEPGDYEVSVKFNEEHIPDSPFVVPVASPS
Nature of the series: Isothermal titration calorimetry. It is filed as binding. The conditions noted are these: FLNa Ig21, 25 mM sodium phosphate (pH 6.4), 30 °C. A general note: Isothermal titration calorimetry measures the heat released or taken up as one component is titrated into another.

The target of series [4] is T1, FLNa Ig21. Nature of the series: 15N HSQC NMR binding to FLNa Ig21. The conditions noted are these: 15N-labeled Ig21, Bruker Avance 600 MHz, 30 °C; D3R peptide at 2-fold excess.
The next series relates to FLNa Ig19. As to the kind of experiment: 15N HSQC NMR binding to FLNa Ig19. Also noted: species or system human. The conditions noted are these: 15N-labeled Ig19, Bruker Avance 600 MHz, 30 °C; 2-fold excess of peptide.
The target in series [5] is Human Filamin A immunoglobulin domain Ig21 (human). Nature of the series: ITC.

“Also recorded” adds a separate entry of the source. Where no end group is shown, it is not given here.

Chain of Filamin A (Homo sapiens) (P21333 2-2647): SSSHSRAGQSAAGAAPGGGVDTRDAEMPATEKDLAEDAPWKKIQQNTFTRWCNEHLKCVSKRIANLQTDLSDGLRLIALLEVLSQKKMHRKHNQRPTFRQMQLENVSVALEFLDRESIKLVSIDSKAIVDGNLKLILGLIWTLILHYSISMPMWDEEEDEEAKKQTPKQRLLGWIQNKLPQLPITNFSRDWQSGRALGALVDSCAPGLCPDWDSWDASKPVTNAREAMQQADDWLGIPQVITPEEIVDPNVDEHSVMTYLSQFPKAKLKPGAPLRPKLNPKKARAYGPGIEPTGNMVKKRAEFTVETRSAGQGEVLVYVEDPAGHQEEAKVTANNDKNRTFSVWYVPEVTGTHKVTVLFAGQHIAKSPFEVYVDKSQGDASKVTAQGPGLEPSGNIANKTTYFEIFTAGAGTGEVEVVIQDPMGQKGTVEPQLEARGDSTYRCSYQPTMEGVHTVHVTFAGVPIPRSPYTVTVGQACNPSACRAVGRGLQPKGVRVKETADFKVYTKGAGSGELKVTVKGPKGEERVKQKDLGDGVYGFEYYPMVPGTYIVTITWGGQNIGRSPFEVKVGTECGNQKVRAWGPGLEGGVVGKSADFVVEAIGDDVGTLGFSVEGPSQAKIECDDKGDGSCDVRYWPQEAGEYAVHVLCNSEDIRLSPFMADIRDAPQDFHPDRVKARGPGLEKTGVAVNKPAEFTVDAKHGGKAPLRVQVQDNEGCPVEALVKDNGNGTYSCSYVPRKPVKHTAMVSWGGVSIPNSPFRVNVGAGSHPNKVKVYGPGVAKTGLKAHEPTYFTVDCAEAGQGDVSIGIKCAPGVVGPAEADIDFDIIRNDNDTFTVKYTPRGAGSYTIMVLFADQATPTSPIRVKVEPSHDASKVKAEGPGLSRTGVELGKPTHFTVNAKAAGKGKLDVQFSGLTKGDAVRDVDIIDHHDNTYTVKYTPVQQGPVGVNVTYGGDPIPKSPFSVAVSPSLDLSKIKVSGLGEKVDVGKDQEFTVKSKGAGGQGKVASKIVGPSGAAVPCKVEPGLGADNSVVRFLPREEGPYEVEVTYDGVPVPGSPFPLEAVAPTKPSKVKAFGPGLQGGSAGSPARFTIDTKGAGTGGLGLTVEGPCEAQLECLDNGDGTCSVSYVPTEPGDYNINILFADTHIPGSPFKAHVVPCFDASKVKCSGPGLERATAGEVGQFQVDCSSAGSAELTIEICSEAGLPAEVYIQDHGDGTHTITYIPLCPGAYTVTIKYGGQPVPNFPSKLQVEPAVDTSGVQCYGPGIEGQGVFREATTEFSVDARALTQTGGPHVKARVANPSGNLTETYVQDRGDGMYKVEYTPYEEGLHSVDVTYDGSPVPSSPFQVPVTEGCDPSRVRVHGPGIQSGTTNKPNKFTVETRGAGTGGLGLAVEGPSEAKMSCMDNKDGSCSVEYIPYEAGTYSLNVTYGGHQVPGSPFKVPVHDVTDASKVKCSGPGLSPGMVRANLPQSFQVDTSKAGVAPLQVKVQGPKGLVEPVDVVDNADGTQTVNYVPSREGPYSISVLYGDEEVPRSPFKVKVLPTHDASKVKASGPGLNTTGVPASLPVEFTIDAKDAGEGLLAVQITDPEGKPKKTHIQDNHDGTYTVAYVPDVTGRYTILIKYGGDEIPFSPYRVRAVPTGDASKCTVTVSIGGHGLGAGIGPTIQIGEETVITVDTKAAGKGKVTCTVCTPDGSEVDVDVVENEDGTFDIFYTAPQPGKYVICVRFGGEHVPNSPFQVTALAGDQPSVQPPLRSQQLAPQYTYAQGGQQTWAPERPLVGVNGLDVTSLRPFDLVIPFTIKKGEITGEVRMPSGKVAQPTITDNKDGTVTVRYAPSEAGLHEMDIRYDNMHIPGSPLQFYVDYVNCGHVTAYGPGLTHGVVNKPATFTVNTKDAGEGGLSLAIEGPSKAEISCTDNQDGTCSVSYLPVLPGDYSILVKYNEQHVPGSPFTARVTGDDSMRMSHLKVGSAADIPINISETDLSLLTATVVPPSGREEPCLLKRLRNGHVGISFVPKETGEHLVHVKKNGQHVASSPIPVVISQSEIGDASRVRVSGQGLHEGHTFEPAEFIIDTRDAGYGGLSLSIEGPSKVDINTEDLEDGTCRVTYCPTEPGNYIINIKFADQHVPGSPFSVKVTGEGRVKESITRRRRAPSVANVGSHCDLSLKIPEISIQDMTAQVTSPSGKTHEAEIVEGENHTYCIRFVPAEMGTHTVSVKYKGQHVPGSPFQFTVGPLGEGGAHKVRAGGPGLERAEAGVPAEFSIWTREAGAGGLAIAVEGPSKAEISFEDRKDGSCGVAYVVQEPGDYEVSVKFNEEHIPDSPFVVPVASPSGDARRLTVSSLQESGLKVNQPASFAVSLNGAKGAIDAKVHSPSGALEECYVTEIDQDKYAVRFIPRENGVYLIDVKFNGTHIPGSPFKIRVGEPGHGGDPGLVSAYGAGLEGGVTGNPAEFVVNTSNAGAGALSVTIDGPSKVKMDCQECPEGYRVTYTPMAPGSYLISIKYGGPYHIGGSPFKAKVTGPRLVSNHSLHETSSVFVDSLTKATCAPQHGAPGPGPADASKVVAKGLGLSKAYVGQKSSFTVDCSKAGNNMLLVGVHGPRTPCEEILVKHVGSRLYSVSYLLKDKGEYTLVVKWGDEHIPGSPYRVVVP

As to KGHTFRSSLSVRLLKFSR [α1D-AR], the “solubility of peptide (in words)” value in series [1] was “limited”.
The Kd is the free concentration of one partner at which half of the binding sites on the other are occupied at equilibrium, for simple one-to-one binding. Turning to GPIbα (from UniProt P07359), the Kd in the series with Filamin A (Homo sapiens) was 100 nM.
On to `C=CCCN1CCC2(CC1)CN(C(=O)c1c(F)cccc1F)c1ccc(Cl)cc12` [AR-inverse agonist], for which, in the series with MAS (10 μM AR-inverse agonist during induction (24 h) and serum starvation (2 h), N = 3), the “FLNa phosphorylation induced by constitutive activity of MAS” value was “abolished constitutive FLNa phosphorylation”.
With “angiotensin II (DRVYIHPF; Angiotensin-2; UniProt P01019 25-32, looked up) [AngII]”, in the series on AT1R, the “filamin phosphorylation, increase (pFLNa/FLNa)” value was determined as 5 fold.
On to lysophosphatidic acid, for which the “level of FLNa phosphorylation” value with FLNa is recorded as “increase the level of FLNa phosphorylation”.
Regarding “β7 integrin C-terminal peptide Ct (from UniProt P26010)”, the Kd in [2] was 40000 nM.
With `O=S(=O)(NCCNC/C=C/c1ccc(Br)cc1)c1cccc2cnccc12` [H-89], the “inhibition of the increase in pFLNa in MAS-expressing cells” value in the series on MAS (H-89 10 μM, Discussion statement) was determined as 60%.
VRKLSNGRLSTSLKLGPLQPRGV [D3R]: at FLNa Ig21 [3], the “affinity for Ig21 by ITC (in words)” value is “could not be assessed accurately by ITC because of its lower affinity; also recorded: binds with a lower affinity”. Moreover, on FLNa Ig21 [4], the “HSQC spectral changes / binding to FLNa Ig21” value was “binds FLNa Ig19 and Ig21”. Besides, in the series with FLNa Ig19, the “HSQC spectral changes / binding to FLNa Ig19” value was “binds FLNa Ig19 and Ig21”.

B1: AT1R filamin binding motif (FBM) peptide (peptide)
peptide: LGKKFKRYFLQLLKYIPPKA
For the molecule B1, in series [5], the Kd was found to be 800 nM.

B2: MAS filamin binding motif (FBM) peptide (peptide)
peptide: KKKRFKESLKVVLTRAFK
With B2, the equilibrium dissociation constant (Kd) in series [5] worked out at 300 nM.

B3: α1D-adrenoreceptor (α1D-AR) filamin binding motif (FBM) peptide (peptide)
peptide: KGHTFRSSLSVRLLKFSR
B3: the Kd in series [5] was determined as 800 nM.
